Source: PubChem BioAssay (several laboratories)
The entries come from a sample that favours hits as a whole.
Diaph inh CS – diaphorase inhibition or chemical oxidation counter-screen | inhibition, % at 20 µM | 190,000 tested, 0.69% active | AID 1217 | diaphorase resazurin-to-resorufin fluorescence, NADH, 16 min; bacterial (C. kluyveri) enzyme, not human;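 active = primary screen inhibition at 20 µM above a set limit, cut at about 50% in these data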;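 also: plate controls were DMSO with full reaction for no effect and wells lacking NADH for full effect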
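Assay system: diaphorase enzyme from Clostridium kluyveri. Quantity: enzyme working solution with 0.14 U/mL diaphorase. Schedule: reaction incubation of 16 min at room temperature. Technique: resorufin fluorescence, excitation 544 nm, emission 590 nm. Controls: No-NADH positive control and DMSO neutral control.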
Diaph act CS – activates diaphorase or chemically reduces, flagging diaphorase assay artifacts; Diaphorase/resazurin coupled assay, resorufin fluorescence, 16 min; hits give high values; 1 = vehicle wells, 0 = NADH-free wells; activation factor at 20 µM; 190,000 tested, 0.005% active;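 active = diaphorase activity raised at least twofold by the compound at 20 µM; inactive = activation factor below 2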
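Material: Purified diaphorase enzyme from Clostridium kluyveri | Buffer or medium: 50 mM HEPES pH 7.4 with 4.542 mM MgCl2, 0.005% Tween 20 | Times: 16 min enzyme reaction, ambient temperature | Signal: Red resorufin fluorescence at 544/590 nm excitation/emission | Measure: Increased resorufin signal from activators or reducing compounds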
Redox H2O2 prof – compounds producing H2O2 with reducing agent – biochemical, NIH compound library profiling, artefact control for MLSCN library redox annotation, primary screen; DTT-dependent redox cycling H2O2, phenol red/HRP absorbance; 100% = 100 µM peroxide control, 0% = buffer; activation, % at 10 µM; 200,000 tested, 0.03% active; AID 878;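 active = activation of at least 50% relative to the plate's high and low controls in the primary single-dose screen; inactive = activation below 50%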;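 also: compound incubated with DTT at 0.8 mM final as the reducing agent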
L major viab – inhibitors of Leishmania major promastigote growth; Leishmania major promastigotes, resazurin fluorescence viability; inhibition, % at 10 µM; 200,000 tested, 9% active;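 also: promastigotes grown with compound for 44 hours at 28 °C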
G6PDH CS – inhibits Leuconostoc G6PDH, flagging false hits in G6PDH-based assays; Purified L. mesenteroides G6PDH, diaphorase/resazurin coupled fluorescence, 45 min; inhibition, % at 5 µM; 200,000 tested, 0.12% active; AID 1020
PfG6PD inh – PfG6PD (Plasmodium falciparum) enzyme inhibition | PfGluPho enzyme, NADPH resazurin-diaphorase fluorescence | inhibition, % at 20 µM | 350,000 tested, 0.78% active | AID 504690;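 active = inhibition reaching at least a set limit at 20 µM in the primary screen, cut at about 59% in these data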;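 also: 0% = DMSO wells with substrate and 100% = DMSO wells lacking glucose-6-phosphate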
PfG6PD confirm – confirmation of Plasmodium falciparum G6PD inhibitors | shares compounds with PfG6PD inh | recombinant PfGluPho, NADPH-diaphorase-resazurin fluorescence | inhibition, % at 20 µM | 2,400 tested, 34% active | AID 504753;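 active = inhibition of at least 50% at 20 µM in any single replicate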;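 also: 0% = DMSO with substrate and 100% = DMSO lacking glucose-6-phosphate substrate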
Diaph ctr 10uM – inhibits diaphorase or oxidizes, flagging false PfG6PD hits. 820 tested, 39% active. diaphorase-coupled resazurin reduction, fluorescence, NADPH 10 uM. inhibition, % at 20 µM. shares compounds with PfG6PD inh;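 active = average inhibition reaching 50% or more with the compound at 20 µM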;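 also: resorufin red fluorescence formed as diaphorase reduces resazurin using NADPH; 0% = DMSO with enzyme and 100% = DMSO without enzyme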
Diaph ctr 30uM – counter-screen for P. falciparum G6PD inhibitors: diaphorase inhibitors, oxidizers. 820 tested, 29% active. shares compounds with PfG6PD inh. Diaphorase/resazurin coupled assay, resorufin fluorescence, 30 uM NADPH. inhibition, % at 20 µM. AID 504863;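 active = inhibition averaging 50% or more, tested at 20 µM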;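 also: 0% = DMSO with enzyme and 100% = DMSO wells lacking diaphorase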
* = called active by the depositor; · = no result shown. Rule as the data show it, unless noted: active = inhibition above about 50%; inactive = the rest.

SMILES	Diaph inh CS	Diaph act CS	Redox H2O2 prof	L major viab	G6PDH CS	PfG6PD inh	PfG6PD confirm	others
CCN(CC)S(=O)(=O)c1cccc(C(=O)N/N=C/c2ccc(O)c(O)c2O)c1	80*	0.2	0	25	10	66*	71*	Diaph ctr 10uM=76*;Diaph ctr 30uM=86*
COc1ccc(OC)c(NC(=O)CCC(=O)Oc2ccc(C)cc2)c1	·	·	·	·	·	-4	·
Cc1c(N=C2C=C(Br)C(=O)C(Br)=C2)c(=O)n(-c2ccccc2)n1C	69*	0.3	0	-2	7	98*	103*	Diaph ctr 10uM=38;Diaph ctr 30uM=11
CCCCNc1cnn(-c2ccccc2)c(=O)c1Cl	-8	1.1	-1	49	-2	-5	·
Cc1nn(-c2ccccc2)c(Cl)c1C1C(C#N)=C(N)Oc2n[nH]c(C)c21 (stereo not given)	20	0.8	-2	39	6	20	·
Cn1cc(C(CO)Cc2ccccc2)c2ccccc21 (stereo not given)	·	·	·	·	·	88*	40
Cc1ccc(O)c(CNc2ccc(S(=O)(=O)Nc3nccs3)cc2)c1	·	·	·	·	·	-30	·
Cc1nn(CCC(N)=S)c2nc(-c3cccs3)cc(C(F)(F)F)c12	22	0.8	0	1	-18	62*	7
Cc1nc(N2CCC(C)CC2)c2c(C)c(C(=O)Nc3ccc(C)c(F)c3)sc2n1	8	0.9	-1	11	2	6	·
CN1CCN(S(=O)(=O)c2cccc(C(=O)NCc3ccc(Cl)cc3)c2)CC1	10	0.9	-1	-2	2	-11	·
CCc1c(C)sc(NC(=O)C2CCCCC2C(=O)O)c1C(N)=O (stereo not given)	10	0.9	2	-5	1	74*	32
N#CC1=C2SCN(Cc3ccco3)CN2C(=O)CC1c1cccc2ccccc12 (stereo not given)	42	0.6	0	-1	28	63*	15
Cc1ccc(O)c(N=Cc2ccc(C)s2)c1	35	0.6	-1	-2	36	67*	20
CCOC(=O)Nc1nc(-c2ccc(Cl)cc2Cl)cs1	15	0.8	1	-7	2	24	·
O=S(=O)(/N=S1\CC=CCN1S(=O)(=O)c1ccccc1)c1ccccc1 (stereo not given)	·	·	·	·	·	64*	22
COC(=O)c1sc(NC(=O)c2cc(-c3ccccc3)nc3ccccc23)c(C#N)c1C	12	0.9	1	8	-8	65*	43
Cc1ccc2nc(SCc3nnc(-c4cccs4)o3)[nH]c2c1	21	0.8	1	11	4	84*	41
COc1ccc(CSC(=N)N)cc1[N+](=O)[O-]	6	0.9	0	8	5	6	·
CN(C)c1ccc(C(CNS(=O)(=O)c2ccc([N+](=O)[O-])cc2)N2CCCC2)cc1 (stereo not given)	·	·	·	·	·	-11	·
Oc1ccc(Nc2nc(-c3ccc(O)cc3)cs2)cc1	20	0.8	1	9	-12	29	·
Cc1ccc(NC(=O)CCCn2nc(C)c3c(C)n(-c4ccccc4)nc3c2=O)cc1C	·	·	·	·	·	64*	27
CN(C)c1cc(Nc2ccc(O)cc2)c([N+](=O)[O-])c2nonc12	·	·	·	·	·	-5	·
O=C1CC(c2ccco2)c2ccc3ccccc3c2N1 (stereo not given)	29	0.7	3	-6	3	7	·
CCn1ncc(/C=N/NC(=O)c2cc(Cl)ccc2OC)c1C	1	1	-1	0	5	-4	·
CCOC(=O)c1ccc(-n2c(C)nc3ccc(Br)cc3c2=O)cc1	·	·	·	·	·	-2	·
SMILES	Diaph inh CS	Diaph act CS	Redox H2O2 prof	L major viab	G6PDH CS	PfG6PD inh	PfG6PD confirm	others
Cn1c(=O)oc2cc(S(=O)(=O)CCC(=O)Nc3ccccc3)ccc21	·	·	·	·	·	3	·
O=C(Nc1ccc2c(c1)OCCO2)c1ccco1	15	0.8	2	-1	1	6	·
COc1ccc(N(C(=O)Cc2cccs2)C(C(=O)NC2CCCC2)c2ccncc2)cc1OC (stereo not given)	·	·	·	·	·	26	·
COc1ccc2nc(/C(C#N)=C\c3ccc(Oc4ccc([N+](=O)[O-])cn4)cc3)[nH]c2c1	-1	1	0	3	-5	-4	·
NC(=O)c1c(NC(=O)C(=O)N2CCOCC2)sc2c1CCCC2	·	·	·	·	·	10	·
CC1(OC(=O)C2CCCC2)C(=O)C=C2C=C(c3ccsc3)N(CCc3ccccn3)C=C2C1=O (stereo not given)	·	·	·	·	·	70*	39
CC1COCC(C)N1C1=C(Cl)C(=O)c2ccccc2C1=O (stereo not given)	·	·	·	·	·	75*	64*	Diaph ctr 10uM=28;Diaph ctr 30uM=24
CCOC(=O)c1ccccc1NS(=O)(=O)c1ccc(OCC)cc1	1	1	0	0	1	17	·
O=C(N/N=C/c1cccc(Oc2ccc([N+](=O)[O-])cc2[N+](=O)[O-])c1)c1cncc(Br)c1	45	0.6	3	10	12	98*	69*	Diaph ctr 10uM=69*;Diaph ctr 30uM=58*
Cc1ccc(/C(C#N)=C\c2ccc(N3CCOCC3)o2)cc1	5	0.9	2	9	-10	72*	-2
CC(C)N1CCN(S(=O)(=O)c2ccccc2)c2ccccc21	·	·	·	·	·	95*	38
Clc1ccc(N=c2ssnc2Cl)nc1	·	·	-1	-10	14	87*	52*	Diaph ctr 10uM=-22;Diaph ctr 30uM=-18
COc1ccccc1CCC(=O)OC(C)C(=O)Nc1c(C)n(C)n(-c2ccccc2)c1=O (stereo not given)	·	·	·	·	·	-2	·
COc1ccc(CCn2c(NN)nc3c2c(=O)[nH]c(=O)n3C)cc1	·	·	·	·	·	103*	88*	Diaph ctr 10uM=-6;Diaph ctr 30uM=-2
C=CCn1c2ccccc2c(=O)c2cc(C#CC3(O)CCCCC3)ccc21	·	·	·	·	·	104*	55*	Diaph ctr 10uM=70*;Diaph ctr 30uM=54*
O=C1C=CC(=O)N1c1ccc2c(c1)C(NC(=O)C(F)(F)F)c1ccccc1-2 (stereo not given)	·	·	·	·	·	98*	51*	Diaph ctr 10uM=-40;Diaph ctr 30uM=-30
O=C(Nc1ccccc1)Nc1sccc1-c1nc2ccccc2s1	·	·	·	·	·	84*	3
Cc1ccccc1OCC(=O)NCC(=O)N/N=C/c1cccc([N+](=O)[O-])c1	-4	1	-1	4	4	·	·
O=C(O)/C(=C\c1ccc(Cl)c([N+](=O)[O-])c1)c1ccc(S(=O)(=O)N2CCCC2)s1	·	·	·	·	·	-2	·
CCNS(=O)(=O)c1ccc(NC(=S)NCC2CCCO2)cc1 (stereo not given)	-4	1	-1	3	4	-1	·
Cc1ccc(C)c(OCCCNCc2ccccc2)c1	·	·	·	·	·	-8	·
Cc1ccc(Cc2c(-c3ccc(C)cc3)nc3cc(C)ccn23)cc1	·	·	·	·	·	63*	6
